ChEMBL document CHEMBL1151773, “Synthesis and biological evaluation of amide derivatives of (5,6-dimethoxy-2,3-dihydro-1H-inden-1-yl)acetic acid as anti-inflammatory agents with reduced gastrointestinal ulcerogenecity” (Eur J Med Chem, 2008)

Legend:
[1] = test system: Rattus norvegicus; assay: Antiinflammatory activity in Wistar rat assessed as inhibition of carrageenan-induced hind paw edema volume at 10 mg/kg, po administered 60 mins before carrageenan challenge after 6 hrs relative to control; type: functional
[2] = test system: Rattus norvegicus; assay: Antiinflammatory activity in Wistar rat assessed as inhibition of carrageenan-induced hind paw edema volume at 10 mg/kg, po administered 60 mins before carrageenan challenge after 3 hrs relative to control; type: functional
Outline: (§1)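 Female Wistar rats (170± 20 g), fasted overnight, n=6 per group; dosed orally, then 0.1 ml of 1% carrageenan injected subplantar into right hind paw 1 h later.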

[3] = test system: Rattus norvegicus; assay: Antiarthritic activity in Albino rat assessed as inhibition of Freund's complete adjuvant-induced paw volume at 10 mg/kg, po administered for 14 days daily once starting a day before adjuvant challenge measured on day 8; type: functional
Outline: (§2)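 Female albino rats, 160±10 g, six per group, dosed orally once daily for 14 days starting the day before 0.1 ml Freund's complete adjuvant into the right hind paw subplantar surface. Both hind paw volumes, measured up to a mark at the lateral malleolus, taken before and daily after adjuvant.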

[4] = test system: Rattus norvegicus; assay: Gastrointestinal toxicity in Wistar rat assessed as ulcer index at 1 mg/kg, po after 14 days; type: organism-based; set-up: route oral; conditions: in vivo, 336 h
Outline: (§3)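 Gastric mucosa examined for ulceration at post-mortem of female albino rats sacrificed at the end of the 14-day once-daily oral dosing in the Freund's adjuvant arthritis study; ulcer index scored per animal. Mean ± SEM, n = 6.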

[5] = test system: Rattus norvegicus; assay: Antipyretic activity in Wistar rat assessed as change in LPS-induced rectal temperature at 10 mg/kg, po administered 30 mins before LPS challenge after 5 hrs; type: functional
Outline: (§4)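 Adult female Wistar rats, 170±20 g, fasted 24 h, dosed orally at 09:00; 30 min later E. coli 0111:B4 phenol-extracted LPS in apyrogenic saline given i.p. Rectal temperature by telethermometer probe just before and 1–7 h hourly after LPS; temperature index calculated from these readings. n = 6.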

[6] = test system: Rattus norvegicus; assay: Antiinflammatory activity in Wistar rat assessed as inhibition of carrageenan-induced hind paw edema volume at 10 mg/kg, po administered 60 mins before carrageenan challenge after 4 hrs relative to control; type: functional; outline: as §1
[7] = test system: Rattus norvegicus; assay: Gastrointestinal toxicity in Wistar rat assessed as ulcer index at 30 mg/kg, po after 6 hrs; type: organism-based; set-up: dose 30 mg/kg, route oral; conditions: in vivo
Outline: (§5)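 Female Wistar rats, 175±25 g, fasted 24 h, dosed orally once; sacrificed 6 h later by cervical dislocation. Stomach opened along greater curvature, saline-washed, mucosa inspected with a hand lens. Lesions graded I (edema/hyperemia/petechiae), II (hemorrhagic lesions with small erosions), III (deep ulcers); UI = nI + 2nII + 3nIII. Mean ± SEM, n = 6.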

[8] = test system: Rattus norvegicus; assay: Antiinflammatory activity in Wistar rat assessed as inhibition of carrageenan-induced hind paw edema volume at 10 mg/kg, po administered 60 mins before carrageenan challenge after 1 hr relative to control; type: functional; outline: as §1
[9] = test system: Rattus norvegicus; assay: Antipyretic activity in Wistar rat assessed as change in LPS-induced rectal temperature at 10 mg/kg, po administered 30 mins before LPS challenge after 4 hrs; type: functional; outline: as §4
[10] = test system: Rattus norvegicus; assay: Antiarthritic activity in Albino rat assessed as inhibition of Freund's complete adjuvant-induced paw volume at 10 mg/kg, po administered for 14 days daily once starting a day before adjuvant challenge measured on day 3; type: functional; outline: as §2
[11] = test system: Rattus norvegicus; assay: Antipyretic activity in Wistar rat assessed as change in LPS-induced rectal temperature at 10 mg/kg, po administered 30 mins before LPS challenge after 1 hr; type: functional; outline: as §4
[12] = test system: Rattus norvegicus; assay: Antiinflammatory activity in Wistar rat assessed as inhibition of carrageenan-induced hind paw edema volume at 10 mg/kg, po administered 60 mins before carrageenan challenge after 24 hrs relative to control; type: functional
[13] = organism: Rattus norvegicus; assay: animal or person; conditions: Wistar, po, read-out: INH
[14] = test system: Rattus norvegicus; assay: Antipyretic activity in Wistar rat assessed as change in LPS-induced rectal temperature at 10 mg/kg, po administered 30 mins before LPS challenge after 2 hrs; type: functional; outline: as §4
[15] = test system: Rattus norvegicus; assay: Antipyretic activity in Wistar rat assessed as change in LPS-induced rectal temperature at 10 mg/kg, po administered 30 mins before LPS challenge after 3 hrs; type: functional; outline: as §4
[16] = test system: Rattus norvegicus; assay: Antiarthritic activity in Freund's complete adjuvant challenged Albino rat model assessed as change in body weight at 10 mg/kg, po administered for 14 days daily once starting a day before adjuvant challenge; type: functional; conditions: 336 h, read-out: INH
[17] = test system: Rattus norvegicus; assay: Antipyretic activity in Wistar rat assessed as change in LPS-induced rectal temperature at 10 mg/kg, po administered 30 mins before LPS challenge after 6 hrs; type: functional; outline: as §4
[18] = test system: Mus musculus; assay: Analgesic activity in Swiss albino mouse assessed as inhibition of acetic acid-induced writhing at 10 mg/kg, po administered 60 mins before acetic acid challenge after 5 to 15 mins relative to control; type: functional
Outline: (§6)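 Female Swiss albino mice, 20±5 g, fasted overnight with free water access, dosed orally; 1 h later injected i.p. with 1% v/v acetic acid at 0.1 ml/10 g. Writhes (full hind-limb extension) counted for 15 min, starting 5 min after injection; only animals giving 20 or more writhes used. % inhibition = 100(1−Wt/Wc) vs control group mean; six animals per group.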

[19] = test system: Rattus norvegicus; assay: Antipyretic activity in Wistar rat assessed as change in LPS-induced rectal temperature at 10 mg/kg, po administered 30 mins before LPS challenge after 7 hrs; type: functional; outline: as §4
[20] = test system: Rattus norvegicus; assay: Antiarthritic activity in Albino rat assessed as inhibition of Freund's complete adjuvant-induced paw volume at 10 mg/kg, po administered for 14 days daily once starting a day before adjuvant challenge measured on day 13; type: functional; outline: as §2
[21] = test system: Rattus norvegicus; assay: Antipyretic activity in Wistar rat assessed as change in LPS-induced rectal temperature at 100 mg/kg, po administered 30 mins before LPS challenge after 5 hrs; type: functional; outline: as §4
[22] = test system: Rattus norvegicus; assay: Antipyretic activity in Wistar rat assessed as change in LPS-induced rectal temperature at 100 mg/kg, po administered 30 mins before LPS challenge after 1 hr; type: functional; outline: as §4
[23] = test system: Rattus norvegicus; assay: Antiinflammatory activity in po dosed Wistar rat assessed as inhibition of carrageenan-induced hind paw edema volume administered 60 mins before carrageenan challenge; type: functional
[24] = test system: Rattus norvegicus; assay: Toxicity in Wistar rat assessed as mortality at up to 1000 mg/kg, po after 24 hrs; type: organism-based; set-up: dose 1000 mg/kg, route oral; conditions: in vivo
[25] = test system: Rattus norvegicus; assay: Gastrointestinal toxicity in Wistar rat assessed as ulcer index at 100 mg/kg, po after 14 days; type: organism-based; set-up: dose 100 mg/kg, route oral; conditions: in vivo, 336 h; outline: as §3
[26] = test system: Rattus norvegicus; assay: Antiarthritic activity in Albino rat assessed as inhibition of Freund's complete adjuvant-induced paw volume at 100 mg/kg, po administered for 14 days daily once starting a day before adjuvant challenge measured on day 13; type: functional; outline: as §2
[27] = test system: Rattus norvegicus; assay: Antiarthritic activity in Albino rat assessed as inhibition of Freund's complete adjuvant-induced paw volume at 100 mg/kg, po administered for 14 days daily once starting a day before adjuvant challenge measured on day 3; type: functional; outline: as §2
[28] = test system: Rattus norvegicus; assay: Antipyretic activity in Wistar rat assessed as change in LPS-induced rectal temperature at 100 mg/kg, po administered 30 mins before LPS challenge after 7 hrs; type: functional; outline: as §4
[29] = test system: Rattus norvegicus; assay: Antipyretic activity in Wistar rat assessed as change in LPS-induced rectal temperature at 100 mg/kg, po administered 30 mins before LPS challenge after 3 hrs; type: functional; outline: as §4
[30] = test system: Rattus norvegicus; assay: Antipyretic activity in Wistar rat assessed as change in LPS-induced rectal temperature at 100 mg/kg, po administered 30 mins before LPS challenge after 2 hrs; type: functional; outline: as §4
[31] = test system: Rattus norvegicus; assay: Antiinflammatory activity in Wistar rat assessed as inhibition of carrageenan-induced hind paw edema volume at 100 mg/kg, po administered 60 mins before carrageenan challenge after 4 hrs relative to control; type: functional
[32] = test system: Rattus norvegicus; assay: Antiinflammatory activity in Wistar rat assessed as inhibition of carrageenan-induced hind paw edema volume at 100 mg/kg, po administered 60 mins before carrageenan challenge after 1 hr relative to control; type: functional
[33] = test system: Mus musculus; assay: Analgesic activity in Swiss albino mouse assessed as inhibition of acetic acid-induced writhing at 100 mg/kg, po administered 60 mins before acetic acid challenge after 5 to 15 mins relative to control; type: functional; outline: as §6
[34] = test system: Rattus norvegicus; assay: Antiinflammatory activity in Wistar rat assessed as inhibition of carrageenan-induced hind paw edema volume at 100 mg/kg, po administered 60 mins before carrageenan challenge after 6 hrs relative to control; type: functional
[35] = test system: Rattus norvegicus; assay: Gastrointestinal toxicity in Wistar rat assessed as ulcer index at 100 mg/kg, po after 6 hrs; type: organism-based; set-up: dose 100 mg/kg, route oral; conditions: in vivo; outline: as §5
[36] = test system: Rattus norvegicus; assay: Antiinflammatory activity in Wistar rat assessed as inhibition of carrageenan-induced hind paw edema volume at 100 mg/kg, po administered 60 mins before carrageenan challenge after 2 hrs relative to control; type: functional
[37] = test system: Rattus norvegicus; assay: Antipyretic activity in Wistar rat assessed as change in LPS-induced rectal temperature at 100 mg/kg, po administered 30 mins before LPS challenge after 6 hrs; type: functional; outline: as §4
[38] = test system: Rattus norvegicus; assay: Antiarthritic activity in Freund's complete adjuvant challenged Albino rat model assessed as change in body weight at 100 mg/kg, po administered for 14 days daily once starting a day before adjuvant challenge; type: functional; conditions: 336 h, read-out: INH
[39] = test system: Rattus norvegicus; assay: Antipyretic activity in Wistar rat assessed as change in LPS-induced rectal temperature at 100 mg/kg, po administered 30 mins before LPS challenge after 4 hrs; type: functional; outline: as §4
[40] = test system: Rattus norvegicus; assay: Antiinflammatory activity in Wistar rat assessed as inhibition of carrageenan-induced hind paw edema volume at 100 mg/kg, po administered 60 mins before carrageenan challenge after 24 hrs relative to control; type: functional
[41] = test system: Rattus norvegicus; assay: Antiinflammatory activity in Wistar rat assessed as inhibition of carrageenan-induced hind paw edema volume at 100 mg/kg, po administered 60 mins before carrageenan challenge after 3 hrs relative to control; type: functional
[42] = test system: Rattus norvegicus; assay: Antiarthritic activity in Albino rat assessed as inhibition of Freund's complete adjuvant-induced paw volume at 100 mg/kg, po administered for 14 days daily once starting a day before adjuvant challenge measured on day 8; type: functional; outline: as §2

Structure (SMILES): COc1ccc2c(c1)c(CC(=O)O)c(C)n2C(=O)c1ccc(Cl)cc1 [INDOMETHACIN]
- inhibition in vivo at 10 mg/kg [1]: 48.1%
- inhibition in vivo at 10 mg/kg [2]: 65.2%
- inhibition in vivo at 10 mg/kg [3]: 43.9%
- UI [4]: 72
- Activity [5]: 0.3 °C
- inhibition in vivo at 10 mg/kg [6]: 57.8%
- UI [7]: 31.37
- inhibition in vivo at 10 mg/kg [8]: 50%
- Activity [9]: 0.22 °C
- inhibition in vivo at 10 mg/kg [10]: 37.5%
- Activity [11]: -0.39 °C
- inhibition in vivo at 10 mg/kg [12]: 13.3%
- inhibition in vivo at 10 mg/kg [13]: 58%
- Activity [14]: -1.03 °C
- Activity [15]: -0.11 °C
- inhibition in vivo at 10 mg/kg [16]: 5.68 g
- Activity [17]: 0.35 °C
- inhibition in vivo at 10 mg/kg [18]: 51.5%
- Activity [19]: 0.55 °C
- inhibition in vivo at 10 mg/kg [20]: 46.5%

Structure (SMILES): COc1cc2c(cc1OC)C(CC(=O)NC1CCCCC1)CC2 (configuration not stated)
- Activity [21]: 0.51 °C
- Activity [22]: -0.33 °C
- ED30 [23]: 20 mg/kg
- Activity [24]: Non-toxic
- UI [25]: 0
- inhibition in vivo at 100 mg/kg [26]: 33.3%
- inhibition in vivo at 100 mg/kg [27]: 29%
- Activity [28]: 0.43 °C
- Activity [29]: -0.67 °C
- Activity [30]: -1.26 °C
- inhibition in vivo at 100 mg/kg [31]: 50%
- inhibition in vivo at 100 mg/kg [32]: 50%
- inhibition in vivo at 100 mg/kg [33]: 44.7%
- inhibition in vivo at 100 mg/kg [34]: 48.1%
- UI [35]: 0
- inhibition in vivo at 100 mg/kg [36]: 56%
- Activity [37]: 0.45 °C
- inhibition in vivo at 100 mg/kg [38]: 6.84 g
- Activity [39]: 0.05 °C
- inhibition in vivo at 100 mg/kg [40]: 53.3%
- inhibition in vivo at 100 mg/kg [41]: 49.3%
- inhibition in vivo at 100 mg/kg [42]: 31.8%
